From ChEMBL document CHEMBL1128505, “On the quantitative structure-activity relationships of meta-substituted (S)-phenylpiperidines, a class of preferential dopamine D2 autoreceptor ligands: modeling of dopamine synthesis and release in vivo by means of partial least squares regression” (1995)

Columns and labels:
[1] = target: D(2) dopamine receptor (Rattus norvegicus) (UniProt P61169); assay: Effect on DOPA accumulation in limbic and striatal regions of reserpine-pretreated rat brains.; format: functional, tissue-based; settings: Brain
[2] = target: D(2) dopamine receptor (Rattus norvegicus) (UniProt P61169); assay: Effect on extracellular DA levels in the striatal region of rat brain.; format: functional, tissue-based
Outline: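 Awake, freely moving rats; test compound injected subcutaneously, with dose varying by compound. Extracellular striatal DA measured by microdialysis, analysing perfusates collected from implanted probes. The value is the maximum DA level between 20 and 100 min after administration, expressed as percent of saline controls.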

Rattus norvegicus [3] = assay: In vivo effect on DOPA accumulation in limbic and striatal regions of the rat brain without reserpine pretreatment; format: functional, Limbic system; set-up: unit not given beside the values
Rattus norvegicus [4] = assay: The in vivo effect of the compound (sc,3.7uM/kg) on DOPA accumulation in limbic and striatal regions of the rat brain without reserpine pretreatment.; format: functional
Outline: (§1)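 No reserpine pretreatment. Rats given test compound subcutaneously, then the decarboxylase inhibitor NSD 1015. L-DOPA accumulated in limbic and striatal brain tissue was measured. The value is the maximum effect, selected at a dose where the dose-response curve had reached maximum, expressed as percent of controls.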

Rattus norvegicus [5] = assay: The in vivo effect of the compound (sc injection, 107 umol/kg) on DOPA accumulation in limbic and striatal regions of reserpine-pretreated rat brains.; format: functional, Brain
Outline: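 Rats pretreated with reserpine 18 h before subcutaneous test compound, then given the decarboxylase inhibitor NSD 1015. L-DOPA accumulation measured in limbic and striatal brain tissue. The value is the maximum effect, taken at a dose where the dose-response curve had reached maximum, expressed as percent of controls.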

Rattus norvegicus [6] = assay: The in vivo effect of the compound (sc injection, 50 umol/kg) on DOPA accumulation in limbic and striatal regions of reserpine-pretreated rat brains.; format: functional, Brain
Rattus norvegicus [7] = assay: The in vivo effect of the compound (sc injection, 227 umol/kg) on DOPA accumulation in limbic and striatal regions of reserpine-pretreated rat brains.; format: functional, Brain
Rattus norvegicus [8] = assay: The in vivo effect of the compound (sc,227uM/kg) on DOPA accumulation in limbic and striatal regions of the rat brain without reserpine pretreatment.; format: functional; outline: as §1

D(2) dopamine receptor (Rattus norvegicus), sequence (P61169 whole entry): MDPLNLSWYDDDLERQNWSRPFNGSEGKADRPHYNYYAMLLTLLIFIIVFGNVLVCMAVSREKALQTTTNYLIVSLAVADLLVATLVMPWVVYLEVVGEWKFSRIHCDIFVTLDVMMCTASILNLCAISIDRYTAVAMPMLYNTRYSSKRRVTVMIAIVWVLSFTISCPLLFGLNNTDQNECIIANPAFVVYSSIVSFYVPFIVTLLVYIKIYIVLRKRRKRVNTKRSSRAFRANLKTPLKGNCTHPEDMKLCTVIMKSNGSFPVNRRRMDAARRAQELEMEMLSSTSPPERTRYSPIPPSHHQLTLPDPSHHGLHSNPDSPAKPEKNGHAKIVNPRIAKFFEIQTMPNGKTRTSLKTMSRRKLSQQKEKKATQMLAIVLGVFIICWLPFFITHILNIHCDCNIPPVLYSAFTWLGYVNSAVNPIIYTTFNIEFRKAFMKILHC

| Compound | DOPA accumulation [1] | Activity [2] | further results |
| --- | --- | --- | --- |
| CC(C)N1CCC[C@@H](c2cccc(O)c2)C1 | 18 | 56 | DOPA accumulation (Rattus norvegicus [3]): 47 |
| CCCCN1CCC[C@@H](c2cccc(O)c2)C1 |  |  | DOPA accumulation (Rattus norvegicus [4]): 86; DOPA accumulation (Rattus norvegicus [5]): 22 |
| CCCCN1CCC[C@@H](c2cccc(C#N)c2)C1 |  |  | DOPA accumulation (Rattus norvegicus [6]): 71 |
| CCCN1CCC[C@@H](c2cccc(C=O)c2)C1 | 83 |  |  |
| CCCCN1CCC[C@@H](c2cccc(OS(=O)(=O)C(F)(F)F)c2)C1 |  |  | DOPA accumulation (Rattus norvegicus [3]): 234 |
| CCCc1cccc([C@@H]2CCCN(CCC)C2)c1 | 62 |  | DOPA accumulation (Rattus norvegicus [3]): 190 |
| CCCN1CCC[C@@H](c2cccc(N)c2)C1 | 91 |  |  |
| CCCN1CCC[C@@H](c2cccc(Br)c2)C1 | 101 | 372 |  |
| CCCN1CCC[C@@H](c2cccc(-c3ccsc3)c2)C1 |  | 106 |  |
| CCCN1CCC[C@@H](c2cccc(OS(C)(=O)=O)c2)C1 | 92 | 239 | DOPA accumulation (Rattus norvegicus [3]): 249 |
| CCCN1CCC[C@@H](c2cccc(SC)c2)C1 |  |  | DOPA accumulation (Rattus norvegicus [6]): 92 |
| CCCN1CCC[C@@H](c2cccc(CC#N)c2)C1 | 57 |  |  |
| CCCN1CCC[C@@H](c2cccc(CO)c2)C1 | 50 | 191 |  |
| Oc1cccc([C@@H]2CCCN(CCc3ccccc3)C2)c1 |  |  | DOPA accumulation (Rattus norvegicus [4]): 37; DOPA accumulation (Rattus norvegicus [5]): 22 |
| CCCN1CCC[C@@H](c2cccc(S(C)(=O)=O)c2)C1 | 95 | 293 |  |
| CCCN1CCC[C@@H](c2cccc(OC)c2)C1 | 66 |  |  |
| CCCN1CCC[C@@H](c2ccccc2)C1 |  | 543 | DOPA accumulation (Rattus norvegicus [6]): 65; DOPA accumulation (Rattus norvegicus [3]): 140 |
| CCCN1CCC[C@@H](c2cccc(O)c2)C1 [PRECLAMOL] |  | 400 | DOPA accumulation (Rattus norvegicus [7]): 30 |
| CCC(C)N1CCC[C@@H](c2cccc(C#N)c2)C1 (some centres not stated) |  | 282 |  |
| CN1CCC[C@@H](c2cccc(OS(=O)(=O)C(F)(F)F)c2)C1 |  |  | DOPA accumulation (Rattus norvegicus [3]): 157 |
| CCN1CCC[C@@H](c2cccc(C#N)c2)C1 |  | 223 |  |
| CCN1CCC[C@@H](c2cccc(OS(=O)(=O)C(F)(F)F)c2)C1 |  | 143 | DOPA accumulation (Rattus norvegicus [3]): 286 |
| C=CCN1CCC[C@@H](c2ccccc2)C1 |  | 364 |  |
| C#Cc1cccc([C@@H]2CCCN(CCC)C2)c1 |  | 270 |  |
| Oc1cccc([C@@H]2CCCNC2)c1 |  |  | DOPA accumulation (Rattus norvegicus [8]): 44 |
| CCCN1CCC[C@@H](c2cccc(C(C)=O)c2)C1 | 73 | 196 |  |
| CCCN1CCC[C@@H](c2cccc(C#N)c2)C1 | 105 | 411 |  |
| CN1CCC[C@@H](c2cccc(O)c2)C1 |  |  | DOPA accumulation (Rattus norvegicus [5]): 20; DOPA accumulation (Rattus norvegicus [8]): 51 |
| C=CCN1CCC[C@@H](c2cccc(C#N)c2)C1 | 85 | 593 |  |
